The source of these data is ChEMBL document CHEMBL3045252, “Stereoselective syntheses of all stereoisomers of lariciresinol and their plant growth inhibitory activities” (J Agric Food Chem, 2011).

For data set [1], the system named is Lactuca sativa. Kind of data set: Plant growth regulatory activity in lettuce Lactuca sativa (lettuce) assessed as inhibition of shoot length at 1 mM at 20 degC measured after 3 days. The class given is functional. As to conditions: 72 h, read-out: GI. The procedure, abridged:
(§1)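 Paper was treated with acetone solution and dried, then 3 mL water added to a final 1 × 10^-3 M. Sealed dishes kept dark at 20 °C. Root and shoot lengths expressed as growth relative to the negative control. Mean ± SEM. One-way ANOVA with Tukey post-test.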

Data set [2] has as its system Lolium multiflorum. Kind of data set: Plant growth regulatory activity in Lolium multiflorum (Italian ryegrass) assessed as inhibition of root growth at 1x10'-3 M at 20 degC measured after 5 days. The data set is classed as functional. As to conditions: 120 h, read-out: GI. The procedure, abridged: (§2)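 Paper was pre-wetted with 500 μL acetone solution (6.0 × 10^-3 to 6.0 × 10^-8 M) and dried, then 3 mL water added to a final 1.0 × 10^-3 to 1.0 × 10^-8 M. Sealed dishes kept dark at 20 °C. Root and shoot lengths read against a negative control. Mean ± SEM; three experiments below 10^-3 M. One-way ANOVA with Tukey post-test.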

For data set [3], the system named is Lactuca sativa. Kind of data set: Plant growth regulatory activity in lettuce Lactuca sativa (lettuce) assessed as inhibition of root growth at 1 mM at 20 degC measured after 3 days. The class given is functional. As to conditions: 72 h, read-out: GI. The method in brief: as §1
In data set [4] the test system is Lolium multiflorum. Kind of data set: Plant growth regulatory activity in Lolium multiflorum (Italian ryegrass ) assessed as inhibition of shoot length at 1x10'-3 M at 20 degC measured after 5 days. The data set is classed as functional. As to conditions: 120 h, read-out: GI. The method in brief:
as §2

Data set [5] concerns Lolium multiflorum. Description: Plant growth regulatory activity in Lolium multiflorum (Italian ryegrass) assessed as stimulation of root growth up to 10'--4 to 10^-7 M at 20 degC measured after 5 days. The class given is functional. The method in brief: as §2
Data set [6] relates to Lolium multiflorum. Description: Inhibition of seed germination in Lolium multiflorum (Italian ryegrass) seed assessed as seed germination rate (reference value: 90.3 +/- 1.40%). The data set is classed as functional.
Data set [7] has as its system Lolium multiflorum. Kind of data set: Inhibition of germination in Lolium multiflorum (Italian ryegrass) seed assessed as growth rate of germinated grass root. The class given is functional.
Data set [8] relates to Lolium multiflorum. Description: Toxicity in italian ryegrass Lolium multiflorum (Italian ryegrass) assessed as adverse effect up to 10^-7 M. As to conditions: in vivo. The class given is organism-based.
The test system of data set [9] is Lolium multiflorum. Kind of data set: Plant growth regulatory activity in Lolium multiflorum (Italian ryegrass) assessed as inhibition of shoot length at 1 mM at 20 degC measured after 5 days. The data set is classed as functional. As to conditions: 120 h, read-out: GI. The method in brief:
as §2

Structures are written as SMILES.

`COc1cc(C[C@@H]2CO[C@H](c3ccc(O)c(OC)c3)[C@@H]2CO)ccc1O`: the inhibition of growth at 1000 µM was -1.6% with Lactuca sativa [1], -30% in the data set with Lolium multiflorum [2], -20.7% in the data set on Lactuca sativa [3] and under 23% with Lolium multiflorum [4].

As to `COc1cc(C[C@H]2CO[C@H](c3ccc(O)c(OC)c3)[C@@H]2CO)ccc1O`, in the data set with Lolium multiflorum [5], the Activity was found to be 20%. In addition, the “inhibition (INH)” value was 72.5% in the data set on Lolium multiflorum [6] and -35.4% with Lolium multiflorum [7]. The figures for the inhibition of growth at 1000 µM in the data set with Lactuca sativa [1], in the data set on Lolium multiflorum [2] and in the data set on Lactuca sativa [3] were -1.6%, -48.2% and -20.7%, respectively.

For the molecule `COc1cc(C[C@@H]2CO[C@@H](c3ccc(O)c(OC)c3)[C@H]2CO)ccc1O`, the inhibition of growth at 1000 µM in the data set on Lactuca sativa [1] is -32.3%.

With `COc1cc(C[C@H]2CO[C@@H](c3ccc(O)c(OC)c3)[C@@H]2CO)ccc1O`, in the data set with Lolium multiflorum [8], the Activity entry is listed as “Non-toxic”. The figures for the inhibition of growth at 1000 µM in the data set with Lactuca sativa [1] and in the data set on Lactuca sativa [3] were -1.6% and -20.7%, respectively.

Regarding `COc1cc(C[C@@H]2CO[C@H](c3ccc(O)c(OC)c3)[C@H]2CO)ccc1O`, the Activity entry in the data set on Lolium multiflorum [8] is recorded as “Non-toxic”. Also, the results for the inhibition of growth at 1000 µM in the data set on Lactuca sativa [1] and with Lactuca sativa [3] were -1.6% and -20.7%, respectively.

As to `COc1cc(C[C@H]2CO[C@@H](c3ccc(O)c(OC)c3)[C@H]2CO)ccc1O`, the inhibition of growth at 1000 µM with Lactuca sativa [1] is -1.6%; with Lolium multiflorum [2], -30%; in the data set with Lactuca sativa [3], -20.7%; in the data set with Lolium multiflorum [4] it was under 23%.

Consider `COc1cc(C[C@@H]2CO[C@@H](c3ccc(O)c(OC)c3)[C@@H]2CO)ccc1O` [(-)-Lariciresinol], for which the figures for the “inhibition (INH)” value with Lolium multiflorum [6] and in the data set with Lolium multiflorum [7] were 80% and -57.2%, respectively. In addition, the inhibition of growth at 1000 µM in the data set on Lolium multiflorum [9] was -17.1%; with Lactuca sativa [1] it was -13.3%; with Lolium multiflorum [2] it was -44.3%; in the data set with Lactuca sativa [3] it was -8.2%.

For the molecule `COc1cc(C[C@H]2CO[C@H](c3ccc(O)c(OC)c3)[C@H]2CO)ccc1O` [LARICIRESINOL], the results for the “inhibition (INH)” value in the data set on Lolium multiflorum [6] and in the data set on Lolium multiflorum [7] were 72.5% and -40.7%, respectively. Moreover, the inhibition of growth at 1000 µM in the data set on Lactuca sativa [1] is -22%; with Lolium multiflorum [2], -29.3%; with Lactuca sativa [3], -14.4%.
